The source of these data is ChEMBL document CHEMBL4304743, “Discovery of ( E)- N1-(3-Fluorophenyl)- N3-(3-(2-(pyridin-2-yl)vinyl)-1 H-indazol-6-yl)malonamide (CHMFL-KIT-033) as a Novel c-KIT T670I Mutant Selective Kinase Inhibitor for Gastrointestinal Stromal Tumors (GISTs)” (J Med Chem, 2019).

One may read the Tmax as the time at which the peak concentration occurs. As a reminder, the AUC(0-t) is exposure summed from dosing to a finite time, without extrapolation to infinity. What is called pEC50 is the negative decadic logarithm of the EC50, by convention in mol/L. A higher pEC50 goes with a small EC50. In general, pIC50 refers to the IC50 on a negative log10 scale, so that one unit is a factor of ten. As a reminder, the GI50 is the concentration that inhibits growth by half.

pEC50, pIC50: −log10 of the molar value. Activity calls are given as the source filed them. The rule behind the calls is not given here. Bounds are passed on as bounds.

Data set [1] deals with Mus musculus. In words: Inhibition of c-KIT phosphorylation at Y703 residue in tumor of human GIST5R cells xenografted in nude mouse at 100 mg/kg, po administered as single dose and measured after 2 hrs. It counts as functional, organism-based. In short, it runs like this:
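Female nu/nu mice bearing subcutaneous GIST-5R tumors (cells in Matrigel, right flank) given one oral dose of 100 mg/kg in 0.5% methylcellulose/0.4% Tween80. Tumors collected over a 2 h time course. p-c-KIT, p-ERK and p-AKT measured alongside plasma drug levels.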
In general terms: A xenograft is tissue or cells of one species grown in another, often human tumour cells in immunodeficient mice.

Data set [2] is described as follows: Tmax in mouse at 1 mg/kg, iv measured after 2 to 720 mins by LC-tandem mass spectrometry analysis. The following applies: in vivo. It counts as ADME, organism-based.
The test system of data set [3] is Mus musculus. In words: Inhibition of c-KIT phosphorylation at Y823 residue in tumor of human GIST5R cells xenografted in nude mouse at 100 mg/kg, po administered as single dose and measured at 2 hrs. It counts as functional, organism-based. In short, it runs like this: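 Female nu/nu mice bearing subcutaneous GIST-5R xenografts (cells in Matrigel, right flank) given one oral gavage dose of 100 mg/kg in HKI suspension (0.5% methocellulose/0.4% Tween80 in ddH2O). Tumors collected over a 2 h time course; p-c-KIT, p-ERK and p-AKT assessed by Western blot; plasma drug levels monitored in parallel.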

A short description of data set [4]: AUC (0 to t) in Sprague-Dawley rat at 10 mg/kg, po measured after 5 to 720 mins by LC-tandem mass spectrometry analysis. It counts as ADME, organism-based. Particulars: in vivo. In short, it runs like this:
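Male Sprague-Dawley rats (190-210 g), fasted 12 h, randomized into two groups: 1 mg/kg i.v. or 10 mg/kg p.o., both formulated in 10% DMSO/90% of 5% glucose water. Blood sampled at 2-720 min (i.v.) or 5-720 min (p.o.). Plasma protein-precipitated with methanol, caffeine internal standard, LC-MS/MS. Noncompartmental analysis; triplicate, ±SD.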

For data set [5], the target named is T1, Mast/stem cell growth factor receptor Kit (Homo sapiens, UniProt P10721). In words: Inhibition of wild type c-KIT phosphorylation at Y703 residue in human COLO320DM cells after 2 hrs by Western blot analysis. It counts as cell-based. In general terms: In western blotting, separated proteins are transferred to a membrane and probed.
T1 sequence (P10721 whole entry): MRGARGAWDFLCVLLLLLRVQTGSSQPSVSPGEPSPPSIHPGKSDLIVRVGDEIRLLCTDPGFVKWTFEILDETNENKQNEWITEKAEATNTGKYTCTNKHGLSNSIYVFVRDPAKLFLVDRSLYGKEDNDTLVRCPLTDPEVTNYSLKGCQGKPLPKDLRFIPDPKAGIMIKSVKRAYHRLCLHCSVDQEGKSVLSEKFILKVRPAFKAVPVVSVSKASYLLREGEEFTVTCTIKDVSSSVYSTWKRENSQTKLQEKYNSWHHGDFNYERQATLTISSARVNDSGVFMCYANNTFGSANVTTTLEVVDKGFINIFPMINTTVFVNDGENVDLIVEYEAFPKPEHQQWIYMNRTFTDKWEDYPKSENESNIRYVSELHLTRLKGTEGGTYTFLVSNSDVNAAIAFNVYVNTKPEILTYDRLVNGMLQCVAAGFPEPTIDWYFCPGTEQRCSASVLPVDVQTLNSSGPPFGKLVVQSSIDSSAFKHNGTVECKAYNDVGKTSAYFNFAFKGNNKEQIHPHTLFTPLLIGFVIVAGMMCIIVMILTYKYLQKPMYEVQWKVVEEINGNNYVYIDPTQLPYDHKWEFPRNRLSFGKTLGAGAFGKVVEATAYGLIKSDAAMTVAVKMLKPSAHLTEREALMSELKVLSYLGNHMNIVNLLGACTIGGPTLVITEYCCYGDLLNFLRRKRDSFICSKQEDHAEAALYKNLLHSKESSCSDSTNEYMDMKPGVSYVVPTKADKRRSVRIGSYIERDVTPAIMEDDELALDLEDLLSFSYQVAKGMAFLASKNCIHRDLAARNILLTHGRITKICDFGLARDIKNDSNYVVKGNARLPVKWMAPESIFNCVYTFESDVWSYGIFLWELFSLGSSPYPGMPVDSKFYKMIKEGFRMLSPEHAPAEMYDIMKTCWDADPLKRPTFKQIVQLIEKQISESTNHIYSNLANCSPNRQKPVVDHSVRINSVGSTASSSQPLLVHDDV
The test system of data set [6] is Mus musculus. As to the kind of experiment: Effect on body weight in nude mouse xenografted with human GIST5R cells at 25 to 100 mg/kg, po administered […] via gavage for 28 days. It counts as ADME, organism-based. Particulars: in vivo, 672 h. In short, it runs like this:
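Female nu/nu mice (5 weeks old) given subcutaneous right-flank GIST-5R cells in Matrigel. Dosing began at tumors of 200-400 mm3; randomized, 4 mice per group. Daily oral dosing (QD) at 25, 50 or 100 mg/kg in 0.5% methylcellulose/0.4% Tween80, or vehicle alone, for 28 days. Body weight and tumor volume, (W²×L)/2, measured daily; mean±SEM.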

For data set [7], the system named is Mast/stem cell growth factor receptor Kit (Homo sapiens), P10721 [UNDEFINED MUTATION]. As to the kind of experiment: Inhibition of c-KIT 560 to 578 deletion/T670I double mutant in human GIST5R cells assessed as reduction in STAT3 phosphorylation after 1 hr by Western blot analysis. It counts as cell-based. In short, it runs like this: (§1)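 Serial compound dilutions applied for 1 h to GIST-T1, GIST-T1-T670I (CRISPR/Cas9 T670I knock-in, clone confirmed by Sanger sequencing) or GIST-5R cells in DMEM with 10% FBS. Cells then lysed and phospho-proteins detected by standard Western blotting.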
Chain of Mast/stem cell growth factor receptor Kit (Homo sapiens), P10721 [UNDEFINED MUTATION] (P10721 whole entry, looked up, stated change not applied): as the sequence (P10721 whole entry) above

Data set [8] deals with Serine/threonine-protein kinase pim-3 (Homo sapiens, UniProt Q86V86). As to the kind of experiment: Inhibition of wild-type human partial length PIM3 (G16 to A317 residues) expressed in bacterial expression system after 1 hr by Z-LYTE assay.
Data set [9] concerns Mast/stem cell growth factor receptor Kit (Homo sapiens), P10721 [UNDEFINED MUTATION]. In words: Inhibition of c-KIT 560 to 578 deletion mutant in human GISTT1 cells assessed as reduction in c-KIT autophosphorylation at Y823 residue at 0.1 uM to 3 uM after 1 hr by Western blot analysis. It counts as cell-based. In short, it runs like this:
as §1

Data set [10] deals with Serine/threonine-protein kinase PAK 2 (Homo sapiens, UniProt Q13177). In words: Inhibition of wild-type human partial length PAK2 (P151 to R525 residues) expressed in bacterial expression system after 1 hr by Z-LYTE assay.
Chain of Serine/threonine-protein kinase PAK 2 (Q13177 whole entry, the tested form may be a part): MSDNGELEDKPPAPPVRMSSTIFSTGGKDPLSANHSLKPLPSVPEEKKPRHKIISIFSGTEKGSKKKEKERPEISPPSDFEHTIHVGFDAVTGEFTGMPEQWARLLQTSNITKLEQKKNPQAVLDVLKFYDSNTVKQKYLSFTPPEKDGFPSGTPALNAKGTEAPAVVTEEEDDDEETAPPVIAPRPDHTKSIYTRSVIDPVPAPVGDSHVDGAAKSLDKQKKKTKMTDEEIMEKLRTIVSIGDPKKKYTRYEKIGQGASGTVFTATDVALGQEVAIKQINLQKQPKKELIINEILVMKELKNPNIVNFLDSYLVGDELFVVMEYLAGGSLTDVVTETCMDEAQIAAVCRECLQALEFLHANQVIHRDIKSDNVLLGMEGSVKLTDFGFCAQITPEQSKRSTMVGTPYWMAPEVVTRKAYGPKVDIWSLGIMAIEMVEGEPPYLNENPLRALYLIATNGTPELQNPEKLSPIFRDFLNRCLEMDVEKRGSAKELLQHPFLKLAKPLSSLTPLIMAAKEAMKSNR
Data set [11] relates to Mast/stem cell growth factor receptor Kit (Homo sapiens), P10721 [V559D]. As to the kind of experiment: Inhibition of TEL fused c-KIT V559D mutant (unknown origin) transfected in mouse BAF3 cells assessed as growth inhibition after 72 hrs by CCK8 assay. It counts as cell-based. In short, it runs like this:
(§2)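 Tel-c-KIT-transformed BaF3 lines (IL-3 independent) kept in RPMI 1640 with 10% FBS, 2% L-glutamine and pen/strep. Cells at 1.5 to 5 × 10^4 cells/mL mixed with graded compound and incubated 72 h at 37 °C, 5% CO2. Viability by CCK-8 absorbance at 450 nm, normalized to DMSO. GI50 from dose–response fit.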
A general note: Formazan colour is commonly taken as a measure of viable cells.

Data set [12] has as its system Mast/stem cell growth factor receptor Kit (Homo sapiens), P10721 [UNDEFINED MUTATION]. In words: Inhibition of c-KIT 560 to 578 deletion mutant in human GISTT1 cells assessed as reduction in c-KIT autophosphorylation at Y703 residue at 0.1 uM to 3 uM after 1 hr by Western blot analysis. It counts as cell-based. In outline:
as §1

For data set [13] the test system is unchanged. As to the kind of experiment: Inhibition of c-KIT 560 to 578 deletion/T670I double mutant in human GISTT1 cells assessed as reduction in S6 phosphorylation at S235/S236 residue at 0.1 uM to 3 uM after 1 hr by Western blot analysis. It counts as cell-based. In outline: as §1
Data set [14] shares this test system. In words: Inhibition of c-KIT 560 to 578 deletion/T670I double mutant in human GISTT1 cells assessed as reduction in ERK phosphorylation at T202/Y204 residue at 0.1 uM to 3 uM after 1 hr by Western blot analysis. It counts as cell-based. In outline: as §1
The test system of data set [15] is Mast/stem cell growth factor receptor Kit (Homo sapiens), P10721 [D816H]. In words: Inhibition of TEL fused c-KIT D816H mutant (unknown origin) transfected in mouse BAF3 cells assessed as growth inhibition after 72 hrs by CCK8 assay. It counts as cell-based. In outline:
as §2

In data set [16] the test system is Mast/stem cell growth factor receptor Kit (Homo sapiens), P10721 [UNDEFINED MUTATION]. In words: Inhibition of c-KIT 560 to 578 deletion mutant in human GISTT1 cells assessed as reduction in AKT phosphorylation at S473 residue at 0.1 uM to 3 uM after 1 hr by Western blot analysis. It counts as cell-based. In short, it runs like this:
as §1

The target of data set [17] is T1, Mast/stem cell growth factor receptor Kit. As to the kind of experiment: Inhibition of wild type TEL fused c-KIT (unknown origin) transfected in mouse BAF3 cells assessed as growth inhibition after 72 hrs by CCK8 assay. It counts as cell-based. The following applies: baf3, 72 h. In outline:
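IL-3 independent BaF3 cells stably expressing tel-c-KIT wt or tel-c-KIT T670I, grown in RPMI 1640 with 10% FBS, 2% L-glutamine, 37 °C, 5% CO2. Suspension cells at 1.5 to 5 × 10^4 cells/mL mixed with serial compound dilutions and incubated 72 h. Viability read by CCK-8 absorbance at 450 nm, normalized to DMSO; GI50 from curve fit. Selectivity is wt GI50 over T670I GI50.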

The target is the same in data set [18]. As to the kind of experiment: Inhibition of wild-type His-tagged c-KIT (unknown origin) expressed in baculovirus infected sf9 cells pre-incubated for 60 mins followed by ATP addition and measured after 1 hr by Z-LYTE assay.

Chain of Mast/stem cell growth factor receptor Kit (Homo sapiens), P10721 [V559D] (P10721 whole entry V559D, the tested form may be a part): as the sequence (P10721 whole entry) above, with V559D counted along it
Chain of Mast/stem cell growth factor receptor Kit (Homo sapiens), P10721 [D816H] (P10721 whole entry D816H, the tested form may be a part): as the sequence (P10721 whole entry) above, with D816H counted along it

With `O=C(CC(=O)Nc1ccc2c(/C=C/c3ccccn3)n[nH]c2c1)Nc1cccc(F)c1`, in the data set with Mus musculus [1], the inhibition entry is “inactive”. Besides, in data set [2], the time of peak concentration (Tmax) worked out at 1.8 min. For the same compound, the inhibition result (in the data set on Mus musculus [3]; in [9]; in data set [12]; in data set [13]; in data set [14]; in data set [16]) was “Active” each time. The compound also displayed an AUC(0-t) in data set [4] of 712 ng·h/mL. The compound further showed a pEC50 in [5] of 5.74. In addition, the Activity entry in the data set with Mus musculus [6] was “Non-Toxic”. In addition, in data set [7], the inhibition result is “Dose-dependent effect”. The pIC50 in data set [8] is below 5.00; in data set [10] it was below 5.00; in data set [18], 6.27. The GI50 in data set [11] worked out at 8 nM; in data set [15], 6840 nM; in data set [17], 1150 nM.
